In publication PMC9378630 (Chemmedchem, 2022):
Values joined by “and” are separate entries in the source; they are usually repeats but may differ in a detail not shown here. Equal values may be shown once. Read-outs that look alike come from different tables or passages of the source.

Experiments:
[1] = target: T1, CatSper (Homo sapiens, UniProt Q7RTX7+Q86XQ3+Q8NEC5+Q96P56); assay: Progesterone-induced calcium uptake; format: cell-based
[2] = AlamarBlue cytotoxicity assay in human sperm; format: cell-based; conditions: human, human sperm
How it was run: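 Sperm isolated by centrifugation: liquefied at 37 °C, HTF-washed twice, 800×g, resuspended in Low/Low (low pH/low K+) buffer. Mixed with test compound (2.2x in Low/Low). 8 half-log concentrations, 100 μM to 32 nM final, in duplicate. AlamarBlue at 37 °C, 560/590 nm fluorescence every 15 min over 3 h. IC50 from concentration-response fit.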

[3] = AlamarBlue cytotoxicity assay in IMR-90 fibroblasts; format: cell-based, human; conditions: human, IMR-90 lung fibroblast cells
How it was run: (§1)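 IMR-90 lung fibroblasts cultured 2 weeks in EMEM + 10% FBS, split 2–4 days before use, trypsin-EDTA detached and resuspended in culture medium. Added to test compound (2.2x in Low/Low buffer). 8 half-log concentrations, 100 μM to 32 nM final, in duplicate. AlamarBlue added, 37 °C, fluorescence 560/590 nm read every 30 min over 7 h. IC50 from concentration-response fit.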

[4] = target: T2, human SLO3 and LRRC52 (Homo sapiens, UniProt A8MYU2); format: cell-based; conditions: for hSLO3 current in the presence of compound, % of control: 10 μM, +60 mV, n=5 cells, mean±SD in text; for inhibition at 10 µM: HEK293, read-out: Inhibition at 10 μM [%] hSlo3
T2 sequence (A8MYU2 1-1149): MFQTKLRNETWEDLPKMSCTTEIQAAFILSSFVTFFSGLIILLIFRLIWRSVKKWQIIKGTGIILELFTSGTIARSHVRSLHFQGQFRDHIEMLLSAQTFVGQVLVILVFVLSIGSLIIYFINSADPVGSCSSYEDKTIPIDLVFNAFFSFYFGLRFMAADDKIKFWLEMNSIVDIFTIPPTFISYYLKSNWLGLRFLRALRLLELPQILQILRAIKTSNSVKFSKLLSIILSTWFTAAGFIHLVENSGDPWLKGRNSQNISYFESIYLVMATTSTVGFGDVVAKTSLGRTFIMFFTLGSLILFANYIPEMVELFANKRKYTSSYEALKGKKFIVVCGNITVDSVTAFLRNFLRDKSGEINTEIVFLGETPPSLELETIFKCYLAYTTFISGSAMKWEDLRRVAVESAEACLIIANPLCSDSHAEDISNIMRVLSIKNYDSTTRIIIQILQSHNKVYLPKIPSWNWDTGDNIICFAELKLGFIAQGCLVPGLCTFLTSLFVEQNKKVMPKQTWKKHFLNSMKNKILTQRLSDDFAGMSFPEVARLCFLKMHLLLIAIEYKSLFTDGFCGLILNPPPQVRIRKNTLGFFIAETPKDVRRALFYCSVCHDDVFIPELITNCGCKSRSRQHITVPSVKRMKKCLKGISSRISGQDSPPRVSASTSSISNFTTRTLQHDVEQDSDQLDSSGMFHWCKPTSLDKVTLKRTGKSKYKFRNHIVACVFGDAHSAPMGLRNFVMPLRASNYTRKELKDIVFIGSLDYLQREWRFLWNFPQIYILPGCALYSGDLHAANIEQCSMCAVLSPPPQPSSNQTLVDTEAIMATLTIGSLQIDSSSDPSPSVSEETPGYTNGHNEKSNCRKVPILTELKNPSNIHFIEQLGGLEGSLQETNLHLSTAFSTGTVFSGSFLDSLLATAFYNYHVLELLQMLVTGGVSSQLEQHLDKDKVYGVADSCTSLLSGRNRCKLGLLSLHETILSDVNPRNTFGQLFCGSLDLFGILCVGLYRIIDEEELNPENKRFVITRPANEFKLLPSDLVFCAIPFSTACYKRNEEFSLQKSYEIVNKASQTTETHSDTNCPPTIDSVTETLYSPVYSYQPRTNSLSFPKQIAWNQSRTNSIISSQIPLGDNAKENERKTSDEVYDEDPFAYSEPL
T2 sequence (Q8N7C0 24-313 partner): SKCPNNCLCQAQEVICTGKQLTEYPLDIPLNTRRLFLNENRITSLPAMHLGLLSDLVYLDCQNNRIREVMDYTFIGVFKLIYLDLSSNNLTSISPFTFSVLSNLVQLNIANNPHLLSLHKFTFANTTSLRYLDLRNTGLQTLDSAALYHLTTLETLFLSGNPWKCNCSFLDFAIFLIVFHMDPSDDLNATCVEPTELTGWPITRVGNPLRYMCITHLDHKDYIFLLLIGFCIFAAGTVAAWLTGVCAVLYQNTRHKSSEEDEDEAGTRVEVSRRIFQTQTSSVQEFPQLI

[5] = target: hCav1.2 (Homo sapiens, UniProt Q13936); assay: hCav1.2 FLIPR assay in stably expressing cell line; format: cell-based; conditions: read-out: Inhibition at 10 μM [%] hCav1.2
[6] = target: hNav1.5 (Homo sapiens, UniProt Q14524); assay: hNav1.5 manual patch-clamp in CHO cells; format: cell-based; conditions: read-out: Inhibition at 10 μM [%] hNav1.5
[7] = target: hERG (Homo sapiens, UniProt Q12809); assay: hERG manual patch-clamp in HEK293 cells; format: cell-based; conditions: HEK293 cells expressing hERG
[8] = target: T1, CatSper; assay: Whole cell patch clamp electrophysiology of ICatSper in human sperm; format: cell-based; conditions: for Inhibition (block) of the inward ICatSper: 10 μM compound, human sperm, CsDVF
How it was run: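 Swim-up sperm, seal at cytoplasmic droplet in HS buffer (pH 7.4), 12–18 MΩ pipettes with CsDVF internal. Break-in by 1 ms 450 mV pulses. Control current in CsDVF bath, then 10 μM compound for ~8–10 s. Ramp −80 to +80 mV from 0 mV every 3 s. Current density at ±80 mV, room temperature. Washout with CsDVF.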

[9] = test system: human sperm; assay: CASA: PGE1-induced hyperactivated motility; format: cell-based; conditions: 100 nM compound, 100 nM PGE1, HAM measured after 4 h
[10] = test system: IMR‐90 fibroblasts; assay: AlamarBlue cytotoxicity assay in IMR-90 fibroblasts; format: cell-based, human; conditions: at concentrations fully inhibiting CatSper; AlamarBlue, 2 h
How it was run: as §1

[11] = test system: human sperm; assay: Computer-aided sperm analysis; format: cell-based; conditions: 10 μM, 4 h incubation with human sperm
How it was run: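 Motile sperm selected by swim-up into bicarbonate-free HAM's-F10 (37 °C, 5% CO2, 1 h), ≥10×10^6 cells/mL. Incubated 4 h with increasing test compound concentrations. CASA at 37 °C gives total and progressive motility from VAP, VSL, VCL, LIN and STR, as % of population. ≥10 fields/≥200 cells. Mean±SEM of ≥3 experiments; one-way ANOVA with Dunnett's test.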

[12] = test system: human sperm; assay: CASA: progesterone-induced hyperactivated motility; format: cell-based; conditions: 10 μM compound, 100 nM progesterone, HAM measured after 4 h
[13] = read-out: Inhibition (block) of the inward ICatSper
[14] = read-out: Inhibition at 10 μM [%] CatSper

hERG, sequence (Q12809 whole entry): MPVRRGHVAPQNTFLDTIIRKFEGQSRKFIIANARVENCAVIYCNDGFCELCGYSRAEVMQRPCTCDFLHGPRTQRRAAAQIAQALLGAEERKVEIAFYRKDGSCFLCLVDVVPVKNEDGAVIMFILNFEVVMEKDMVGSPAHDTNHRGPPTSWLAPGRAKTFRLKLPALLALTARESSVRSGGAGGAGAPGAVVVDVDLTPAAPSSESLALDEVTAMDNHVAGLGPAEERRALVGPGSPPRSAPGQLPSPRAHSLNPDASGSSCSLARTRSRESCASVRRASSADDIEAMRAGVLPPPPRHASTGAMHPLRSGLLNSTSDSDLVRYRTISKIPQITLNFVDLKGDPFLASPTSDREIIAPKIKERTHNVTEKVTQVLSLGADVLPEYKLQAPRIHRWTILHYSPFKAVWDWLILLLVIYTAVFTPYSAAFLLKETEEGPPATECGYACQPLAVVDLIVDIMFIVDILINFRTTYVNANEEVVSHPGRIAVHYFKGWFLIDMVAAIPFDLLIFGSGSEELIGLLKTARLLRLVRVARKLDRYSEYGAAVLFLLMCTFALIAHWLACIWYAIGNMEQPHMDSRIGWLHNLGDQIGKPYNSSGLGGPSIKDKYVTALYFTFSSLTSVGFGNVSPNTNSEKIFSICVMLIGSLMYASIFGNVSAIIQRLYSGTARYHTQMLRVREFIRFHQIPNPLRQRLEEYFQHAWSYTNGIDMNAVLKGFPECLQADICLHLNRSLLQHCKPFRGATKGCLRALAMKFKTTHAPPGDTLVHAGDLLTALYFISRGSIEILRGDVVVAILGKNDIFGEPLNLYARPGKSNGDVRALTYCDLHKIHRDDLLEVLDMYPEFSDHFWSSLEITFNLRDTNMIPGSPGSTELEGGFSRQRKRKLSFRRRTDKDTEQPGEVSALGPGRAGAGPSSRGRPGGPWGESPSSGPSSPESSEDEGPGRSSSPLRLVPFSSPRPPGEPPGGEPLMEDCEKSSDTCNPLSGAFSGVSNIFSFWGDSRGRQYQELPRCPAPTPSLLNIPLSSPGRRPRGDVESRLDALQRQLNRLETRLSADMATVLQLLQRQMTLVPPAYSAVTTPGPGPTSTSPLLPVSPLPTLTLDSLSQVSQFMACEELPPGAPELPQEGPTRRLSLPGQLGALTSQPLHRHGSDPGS
hNav1.5, sequence (Q14524 whole entry): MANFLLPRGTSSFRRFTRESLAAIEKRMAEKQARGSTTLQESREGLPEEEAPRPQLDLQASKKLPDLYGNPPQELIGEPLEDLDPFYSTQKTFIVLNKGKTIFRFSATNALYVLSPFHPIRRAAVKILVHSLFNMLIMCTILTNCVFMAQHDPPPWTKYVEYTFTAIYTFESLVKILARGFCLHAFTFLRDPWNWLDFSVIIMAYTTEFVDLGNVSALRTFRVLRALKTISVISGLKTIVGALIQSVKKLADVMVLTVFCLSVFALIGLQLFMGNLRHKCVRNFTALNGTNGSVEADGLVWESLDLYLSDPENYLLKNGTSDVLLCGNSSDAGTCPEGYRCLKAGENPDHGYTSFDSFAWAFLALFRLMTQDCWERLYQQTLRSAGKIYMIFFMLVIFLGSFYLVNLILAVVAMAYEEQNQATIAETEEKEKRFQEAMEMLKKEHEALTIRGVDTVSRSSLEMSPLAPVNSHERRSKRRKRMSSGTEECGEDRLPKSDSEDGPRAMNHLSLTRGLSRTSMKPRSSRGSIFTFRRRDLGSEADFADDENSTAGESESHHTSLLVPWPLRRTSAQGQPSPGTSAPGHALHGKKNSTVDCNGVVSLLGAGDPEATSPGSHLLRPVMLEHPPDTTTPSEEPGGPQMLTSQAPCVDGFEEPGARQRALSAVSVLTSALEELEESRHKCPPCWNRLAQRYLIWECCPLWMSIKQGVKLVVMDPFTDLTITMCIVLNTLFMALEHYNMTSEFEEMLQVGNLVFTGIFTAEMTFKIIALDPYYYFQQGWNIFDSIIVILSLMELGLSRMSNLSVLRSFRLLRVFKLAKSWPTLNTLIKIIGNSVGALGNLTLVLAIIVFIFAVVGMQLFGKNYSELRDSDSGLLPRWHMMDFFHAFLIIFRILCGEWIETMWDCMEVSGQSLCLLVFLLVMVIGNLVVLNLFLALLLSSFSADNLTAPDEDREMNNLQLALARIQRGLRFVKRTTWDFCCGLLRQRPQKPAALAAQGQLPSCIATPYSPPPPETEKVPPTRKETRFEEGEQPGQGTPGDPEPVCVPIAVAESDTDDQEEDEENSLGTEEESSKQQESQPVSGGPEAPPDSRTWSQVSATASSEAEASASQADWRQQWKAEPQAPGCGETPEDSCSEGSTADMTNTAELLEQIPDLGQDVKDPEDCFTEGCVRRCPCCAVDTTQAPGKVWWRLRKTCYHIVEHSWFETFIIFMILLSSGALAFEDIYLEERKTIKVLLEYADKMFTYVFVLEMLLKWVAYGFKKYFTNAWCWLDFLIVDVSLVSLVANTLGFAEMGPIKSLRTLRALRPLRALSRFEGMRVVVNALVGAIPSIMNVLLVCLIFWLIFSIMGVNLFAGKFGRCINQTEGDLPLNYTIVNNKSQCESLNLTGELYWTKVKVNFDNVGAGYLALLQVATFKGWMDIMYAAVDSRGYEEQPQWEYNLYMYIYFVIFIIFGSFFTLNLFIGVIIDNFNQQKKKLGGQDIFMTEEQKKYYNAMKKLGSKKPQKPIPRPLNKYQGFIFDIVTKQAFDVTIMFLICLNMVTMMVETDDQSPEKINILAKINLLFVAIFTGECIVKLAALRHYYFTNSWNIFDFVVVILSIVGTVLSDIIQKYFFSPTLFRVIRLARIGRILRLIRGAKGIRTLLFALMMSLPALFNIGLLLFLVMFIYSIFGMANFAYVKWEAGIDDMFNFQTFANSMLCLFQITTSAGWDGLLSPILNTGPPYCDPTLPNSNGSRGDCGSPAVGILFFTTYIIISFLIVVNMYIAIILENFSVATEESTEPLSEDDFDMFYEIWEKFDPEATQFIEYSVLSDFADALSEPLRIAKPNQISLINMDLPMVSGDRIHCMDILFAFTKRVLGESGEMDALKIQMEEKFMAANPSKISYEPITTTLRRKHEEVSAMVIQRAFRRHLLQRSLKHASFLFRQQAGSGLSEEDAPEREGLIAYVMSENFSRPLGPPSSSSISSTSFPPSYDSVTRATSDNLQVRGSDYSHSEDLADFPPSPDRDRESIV

Structure (SMILES) | IC50 [1] | IC50 at 3 h [2] | IC50 at 7 h [3] | hSLO3 current in the presence of compound, % of control [4] | inhibition at 10 µM [4] | inhibition at 10 µM [5] | inhibition at 10 µM [6] | inhibition at 10 µM [7] | inhibition at 10 µM [8, 13] | inhibition at 10 µM [8, 14] | Inhibition of PGE1-induced HAM [9] | Effect on IMR‐90 viability [10] | Inhibition (block) of the inward ICatSper [8] | Progressive motility (CASA) [11] | Total motility (CASA) [11] | Reduction of progesterone-induced HAM [12] | hSLO3 current in the presence of compound, % of control ([4]; 10 µM) | Reversibility of ICatSper block on washout ([8]; washed out with CsDVF after 10 μM compound)
NC(N)=NC(=O)c1nc(Cl)c(N2CCCCCC2)nc1N [1 a, 3‐Amino‐5‐(azepan‐1‐yl)‐6‐chloro‐N‐(diaminomethylene)pyrazine‐2‐carboxamide] | 5.4 ± 0.6 µM | > 100 µM | > 100 µM | 101.5±6.4 % of control | -2% | 4% | 68% | 92% | – | – | – | – | – | – | – | – | – | –
N=C(N)NC(=O)c1nc(Cl)c(N)nc1N [1 d, amiloride, reference compound] | > 100 µM | – | – | – | – | – | – | – | – | – | – | – | – | – | – | – | – | –
OC1(c2ccc(Cl)cc2)CCN(Cc2c[nH]c3ccccc23)CC1 [2 a, 4‐(4‐Chlorophenyl)‐1‐(1H‐indol‐3‐ylmethyl)‐4‐piperidinol] | 7.5 ± 1.3 µM | > 100 µM | > 100 µM | – | – | 39% | 77% | 100% | 65% | 73% | greatly reduced HAM | reduce viability slightly | – | – | – | – | – | –
c1ccc(CN2CCC(c3c[nH]c4ccccc34)CC2)cc1 [2 l, 3‐(1‐benzylpiperidin‐4‐yl)‐1H‐indole] | > 100 µM | – | – | – | – | – | – | – | – | – | – | – | – | – | – | – | – | –
Cc1cc(C)c2nc(C)cc(NCCc3ccccc3)c2c1 [3 a, 2,6,8‐Trimethyl‐N‐(2‐phenylethyl)‐4‐quinolinamine] | 3.6 ± 0.6 µM | > 100 µM | 96 ± 5 µM | 58.5±12.5 % of control | 42% | 10% | 94% | 100% | – | 96% | – | – | near complete inhibition | – | – | – | – | –
O=C(Nc1cccc(C(F)(F)F)c1)N1CCN(c2cccc(C(F)(F)F)c2)CC1 [4 a, N ,4‐Bis(3‐(trifluoromethyl)phenyl)piperazine‐1‐carboxamide] | 4.9 ± 0.6 µM | > 100 µM | > 100 µM | – | 75% | 65% | 95% | – | 84% | 83% | – | – | – | substantially reduced | substantially reduced | statistically significant | 24.6±9.1 % of control and 25 % of control | –
N=c1n(CCN2CCCCC2)c2ccccc2n1CC(O)c1cccc(Br)c1 (centres unmarked) [5 f, 1‐(3‐Bromophenyl)‐2‐(2‐imino‐3‐(2‐(piperidin‐1‐yl)ethyl)‐2,3‐dihydro‐1H‐benzo[d]imidazol‐1‐yl)ethan‐1‐ol] | 3.4 ± 0.4 µM | > 100 µM | 83 ± 14 µM | 83.2±7.8 % of control | – | – | – | – | 47% | – | – | – | – | substantially reduced | substantially reduced | – | – | apparent irreversible loss of channel function
CN1CCCC(n2nc(Cc3ccc(Cl)cc3)c3ccccc3c2=O)CC1 (centres unmarked) [6 a, azelastine, reference compound] | 5.4 ± 0.4 µM | – | – | – | – | – | – | – | – | – | – | – | – | – | – | – | – | –
O=c1c2ccccc2c(Cc2ccc(Cl)cc2)nn1C1CCCNCC1 (centres unmarked) [6 b, 2‐(Azepan‐4‐yl)‐4‐(4‐chlorobenzyl)phthalazin‐1(2H)‐one] | 8.3 ± 1.1 µM | 84 ± 10 µM | 68 ± 5 µM | 66.3±8.5 % of control | – | – | – | – | – | 100% | – | reduce viability slightly | near complete inhibition | – | – | statistically significant | – | –
CCN(CC)CCNC(=O)C1CCN(c2ccc3nnc(-c4cccc(C)c4)n3n2)CC1 [7 a, N ‐(2‐(Diethylamino)ethyl)‐1‐(3‐(m–tolyl)‐[1,2,4]triazolo[4,3‐b]pyridazin‐6‐yl)piperidine‐4‐carboxamide] | 20 ± 1 µM | > 100 µM | > 100 µM | – | – | -9% | – | – | 89% | – | – | – | – | substantially reduced | substantially reduced | statistically significant | 37.5±5.6 % of control and 38 % of control | –
